A selection: hits, their analogues and other compounds. The true share with any hit is near 1.7%.
CAL PDZ FP-1 – human CAL PDZ-peptide interaction inhibition. purified CAL PDZ, TMR-peptide fluorescence polarization, 1 h. inhibition, % at 20 µM. 330,000 compounds, 0.02% hits;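 active = highest replicate inhibition of at least 40%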
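Material: tagged CAL PDZ domain; buffer or medium: 25 mM sodium phosphate pH 7.4, 150 mM NaCl, TCEP, IgG, Thesit; compound dosing: single point, 20 µM; schedule: 1 h incubation at room temperature before polarization reading; measured by: FP readout, S and P plane fluorescence; read-out basis: percent inhibition from loss of millipolarization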
PGC1a acetyl inh – modulators of PGC1a acetylation | U2OS PGC1a acetylation, AlphaScreen anti-acetyl-lysine; with virally co-expressed GCN5 acetyltransferase | inhibition, % at 15.6 µM | 350,000 compounds, 0.17% hits;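 active = every replicate shows inhibition of at least 40%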
F508del corr – correctors of CFTR F508del function in bronchial epithelial cells; activity (quench increase), % at 7.58 µM; 350,000 compounds, 0.36% hits; CFBE cells, YFP halide quenching; stimulated with forskolin plus potentiator P3; % fluorescence drop versus neutral controls;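 active = mean added fluorescence quench of at least 8% versus neutral control, with both replicates also reaching 8%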;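 note: cells transiently co-express mutant CFTR-F508del with the halide-sensitive YFP; corrector assay measuring rescue of mutant channel to the surface after 24 h compound exposure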
ARNT-TACC3 inh – ARNT/TACC3 interaction disruption | Q9Y6A5 | AlphaScreen His-ARNT PAS-B/GST-TACC3 binding, luminescence; TACC3 fragment carries E629A point mutation | inhibition, % at 9.99 µM | 390,000 compounds, 0.66% hits | AID 623870;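 active = mean inhibition of replicates at least 50% and at least half of replicates each reaching 50%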
CAL PDZ FP-2 – CAL PDZ (human) peptide binding inhibition; 300,000 compounds, 0.92% hits; Q9HD26; purified CAL PDZ, TMR-peptide fluorescence polarization, 1 h; inhibition, % at 24.9 µM;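 active = mean inhibition of at least 30% with at least half of replicates also reaching 30%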
miR122 inh – inhibitors of miR-122 in Huh7 cells; 340,000 compounds, 0.3% hits; activation (reporter increase), % at 12.5 µM; Huh7 miR-122 Renilla luciferase sensor, 48 h; neutral wells = 0, positive control = 100;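 active = mean replicate activation score at least 90 and every replicate individually at or above 90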;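 note: higher luciferase means less miR-122 activity so hits act as miR-122 inhibitors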
Numbers stand for hits; i = inactive; nt = no result shown; ! = a repeat was not active; [ ] = another dose, or the depositor's remark.

SMILES	CAL PDZ FP-1	PGC1a acetyl inh	F508del corr	ARNT-TACC3 inh	CAL PDZ FP-2	miR122 inh
O=C(Cc1ccccc1)Nc1nc2ccccc2[nH]1	i	i	i	i	i	nt
CC1CCCN(C(=O)c2ccc(COc3ccccc3Br)cc2)C1 (stereo not given)	i	i	nt	i	39.7	i
C[C@H](CO)N1C[C@H](C)[C@H](CN(C)C(=O)CCCN(C)C)OCCCC[C@H](C)Oc2ccc(NS(=O)(=O)c3ccccc3)cc2C1=O	nt	i	i	i	nt	i
O=C1CCCN1CC(O)CS(=O)(=O)Cc1ccccc1Cl (stereo not given)	i	i	i	i	i	i
O=C(Cc1cccnc1)N1CC[C@H]2[C@H](CO)Nc3ccc(C#Cc4cccc(F)c4)cc3[C@H]21	nt	i	i	nt	nt	nt
COc1ccc(CN2C(=O)c3cccnc3C2=O)cc1S(=O)(=O)NCc1ccccc1	i	i	i	48	i	i
Cc1ccc(S(=O)(=O)Nc2ccc3c(c2)C(=O)N([C@H](C)CO)C[C@@H](C)[C@H](CN(C)C(=O)Nc2ccc(F)cc2)OCCCC[C@H](C)O3)cc1	nt	i	i	i	nt	i
O=C(C[C@@H]1C[C@@H]2c3cc(NC(=O)c4cccnc4)ccc3O[C@@H]2[C@H](CO)O1)NCc1cccnc1	nt	i	i	i	nt	i
Cc1cc(N)c2cc(NC(=O)/C=C/c3ccccc3Cl)ccc2n1	i	80.4	nt	i	i	i
c1ccc2nc(N3CCOCC3)c(N3CCCC3)nc2c1	i	nt	i	i	70.7	i
Cn1cnnc1SCC(=O)Nc1ccc(S(=O)(=O)N2CCOCC2)cc1	i	i	12	i	nt	i
CO[C@H](CN(C)C(=O)Nc1ccc(F)cc1)[C@@H](C)CN(Cc1ccccc1Cl)[C@H](C)CO	nt	i	i	i	nt	nt
CC(=N)C1=C(O)CC(c2ccccc2)CC1=O (stereo not given)	i	i	i	i	nt	i
C[C@@H]1CN([C@@H](C)CO)C(=O)c2cc(NC(=O)C3CC3)ccc2O[C@H]1CN(C)C(=O)Nc1ccc2c(c1)OCO2	nt	nt	i	i	nt	i
Cc1noc(C)c1NC(=O)Nc1cccc2c1O[C@H](CN(C)Cc1ccccc1)[C@@H](C)CN([C@H](C)CO)C2=O	nt	nt	i	i	nt	96.5[16.7 µM]
O=C(/C=C\c1ccccc1)Oc1cccc2cccnc12	i	nt	i	nt	i	i
COc1ccc(C2(c3ccc(OC)cc3)NC(=O)N(CC(=O)Nc3ccc(OC)c(OC)c3)C2=O)cc1	i	nt	i	i	51	i
C[C@H]1CN([C@@H](C)CO)C(=O)Cc2cc(NC(=O)c3ccncc3)ccc2O[C@H]1CN(C)S(=O)(=O)c1ccccc1	nt	i	i	i	nt	i
COc1ccc(C(=O)NCC(=O)OCC(=O)Nc2sccc2C#N)cc1OC	i	nt	i	i	61	nt
CC(=O)c1ccc(S(=O)(=O)Nc2ccc(Cl)c(S(=O)(=O)N3CCCC3)c2)cc1	i	nt	i	i	63	nt
CC(=O)Nc1ccc(Oc2nc(-c3cccnc3)nc3sc4c(c23)CCCC4)cc1	i	i	nt	i	67	i
COc1ccc2c3c(n(C)c2c1)[C@@H](CO)N(C(=O)Nc1ccc(F)cc1)CC31CN(S(=O)(=O)c2cccs2)C1	nt	i	i	nt	nt	nt
S=C(Nc1ccccc1)Nc1ccc2cn[nH]c2c1	i	i	i	i	i	i
CCOc1cc(N2CCOCC2)c(OCC)cc1NC(=O)CN1CCCC1	i	nt	nt	i	94	nt
Cc1ccc(C)c(NC(=O)CSc2c(C)n[nH]c2C)c1	i	i	i	i	61	i
SMILES	CAL PDZ FP-1	PGC1a acetyl inh	F508del corr	ARNT-TACC3 inh	CAL PDZ FP-2	miR122 inh
CC(C)NC(=S)N1CCn2c(nc3ccccc32)C1	i	nt	i	i	nt	116.0
CCN(CC)Cc1c(O)ccc2c([N+](=O)[O-])c(C)n(-c3ccc(OC)cc3)c12	i	46	nt	i	nt	i
C[C@H](CO)N1C[C@H](C)[C@@H](CN(C)Cc2ccc(C(=O)Nc3ccccc3N)cc2)Oc2c(NC(=O)Nc3ccccc3)cccc2C1=O	nt	i	i	i	nt	97[16.7 µM]
CCC(=O)Nc1ccc2c(c1)C(=O)N(C)[C@H]1CC[C@@H](CC(=O)O)O[C@@H]1CO2	nt	i	i	i	nt	i
Cc1c(N/N=C(\C#N)C(=O)c2ccccc2)c(=O)n(-c2ccccc2)n1C	i	i	nt	67	i	i
C[C@@H]1CN([C@H](C)CO)C(=O)c2cc(-c3ccncc3)cnc2O[C@@H]1CN(C)C(=O)C1CC1	nt	i	i	nt	nt	i
O=C(C[C@@H]1CC[C@H]2[C@@H](COC[C@@H](O)CN2Cc2nccs2)O1)NCc1ccccc1F	nt	i	i	i	nt	i
CCCC(=O)Nc1ccc2c(c1)C(=O)N(C)C[C@@H](OC)[C@@H](C)CN(Cc1ccncc1)[C@H](C)CO2	nt	i	i	nt	nt	i
CN1/C(=C\C=C2/SC(=S)N(CC(=O)O)C2=O)C(C)(C)c2ccccc21	i	nt	16	i	i	nt
Cc1ccc(C(=O)N(CCCN(C)C)c2nc3ccc(Cl)cc3s2)cc1C	i	i	i	i	i	nt
Cn1cnnc1SCC(=O)Nc1ccc(S(=O)(=O)N2CCCC2)cc1	i	i	i	i	i	i
NNc1ccc(S(=O)(=O)N2CCCCC2)cn1	i	i	i	53.8	i	i
CN1C[C@H]2[C@@H](c3ccccc31)[C@@H](CO)N2C(=O)C1CCCC1	nt	i	i	i	nt	i
O=C(CN1C(=O)c2ccccc2C1=O)N1CCN(c2ccccc2)CC1	i	i	nt	i	40	i
CNC[C@H]1OCCCC[C@@H](C)Oc2ccc(NC(=O)c3ccncc3)cc2C(=O)N([C@@H](C)CO)C[C@@H]1C	nt	i	i	i	nt	i
COCCCNc1nc(=S)[nH]c2cc(OC)c(OC)cc12	i	i	nt	64	i	i
O=C(Nc1ccccc1F)N1C[C@H]2[C@@H](c3ccccc31)[C@@H](CO)N2C(=O)c1ccc(F)cc1	nt	i	i	i	nt	240.3[16.7 µM]
COc1ccc(OC)c(S(=O)(=O)Nc2ccc3oc4c(c3c2)C(=O)CCC4)c1	i	nt	nt	i	i	165
COCc1nnc(NC(=O)C2CC(=O)N(c3ccc(C)c(Cl)c3)C2)s1 (stereo not given)	i	nt	i	i	i	nt
COc1cc(OC)c(S(=O)(=O)NCc2ccco2)cc1S(=O)(=O)NCc1ccco1	i	i	nt	nt	i	i
O=C1c2cccc3c(N4CCCCC4)ccc(c23)C(=O)N1c1cccc(O)c1	i	nt	14	i	i	nt
CC(C)(C)c1ccc(-n2nc(C(N)=O)c(O)cc2=O)cc1	i	i	i	nt	i	i
COCCOC(=O)c1[nH]c2c(c1C)C(=O)CC(c1cc(OC)ccc1OC)C2 (stereo not given)	i	i	i	i	nt	i

Assay outcomes as filed in PubChem BioAssay.
